Assay results reported in ChEMBL document CHEMBL5678815 (Clin Cancer Res, 2017).

Experiments:
[1] = molecular target: Mitogen-activated protein kinase kinase kinase 4 (Homo sapiens) (UniProt Q9Y6R4); assay: Inhibition of human MAP3K4 assessed as remaining activity at 1 uM by ATP-competition binding assay relative to control
Procedure, shortened: (§1)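 Single-point profiling at 1μM in an ATP-site-dependent competition binding assay across a panel of 395 human kinases, including mutant forms. The read-out is kinase binding signal in the presence of test agent, expressed as inhibition relative to the control signal. This screen assessed noncovalent binding interactions.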

[2] = molecular target: Tyrosine-protein kinase Blk (Homo sapiens) (UniProt P51451); assay: Inhibition of human BLK assessed as remaining activity at 1 uM by ATP-competition binding assay relative to control
Procedure, shortened: (§2)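 KINOMEscan ATP-site-dependent competition binding panel of 395 human kinases, with compound tested at 1 μM. Binding is reported as remaining signal relative to control.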

[3] = molecular target: Serine/threonine-protein kinase 17A (Homo sapiens) (UniProt Q9UEE5); assay: Inhibition of human DRAK1 assessed as remaining activity at 1 uM by ATP-competition binding assay relative to control; procedure, shortened: as §2
Serine/threonine-protein kinase 17A (Homo sapiens), sequence (Q9UEE5 whole entry): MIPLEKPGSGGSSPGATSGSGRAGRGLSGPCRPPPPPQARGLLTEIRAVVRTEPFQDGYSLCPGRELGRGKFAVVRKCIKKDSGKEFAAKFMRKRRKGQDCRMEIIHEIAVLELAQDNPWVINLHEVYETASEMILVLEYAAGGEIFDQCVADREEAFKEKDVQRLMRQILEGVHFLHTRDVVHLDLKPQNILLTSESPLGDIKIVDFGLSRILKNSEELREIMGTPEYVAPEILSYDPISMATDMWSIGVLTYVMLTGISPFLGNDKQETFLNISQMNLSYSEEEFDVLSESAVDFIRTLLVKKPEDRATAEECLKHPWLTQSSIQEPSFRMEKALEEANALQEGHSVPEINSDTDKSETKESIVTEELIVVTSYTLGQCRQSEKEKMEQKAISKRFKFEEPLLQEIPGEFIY

[4] = molecular target: Mitogen-activated protein kinase kinase kinase 19 (Homo sapiens) (UniProt Q56UN5); assay: Inhibition of human YSK4 assessed as remaining activity at 1 uM by ATP-competition binding assay relative to control
Mitogen-activated protein kinase kinase kinase 19 (Homo sapiens), sequence (Q56UN5 whole entry): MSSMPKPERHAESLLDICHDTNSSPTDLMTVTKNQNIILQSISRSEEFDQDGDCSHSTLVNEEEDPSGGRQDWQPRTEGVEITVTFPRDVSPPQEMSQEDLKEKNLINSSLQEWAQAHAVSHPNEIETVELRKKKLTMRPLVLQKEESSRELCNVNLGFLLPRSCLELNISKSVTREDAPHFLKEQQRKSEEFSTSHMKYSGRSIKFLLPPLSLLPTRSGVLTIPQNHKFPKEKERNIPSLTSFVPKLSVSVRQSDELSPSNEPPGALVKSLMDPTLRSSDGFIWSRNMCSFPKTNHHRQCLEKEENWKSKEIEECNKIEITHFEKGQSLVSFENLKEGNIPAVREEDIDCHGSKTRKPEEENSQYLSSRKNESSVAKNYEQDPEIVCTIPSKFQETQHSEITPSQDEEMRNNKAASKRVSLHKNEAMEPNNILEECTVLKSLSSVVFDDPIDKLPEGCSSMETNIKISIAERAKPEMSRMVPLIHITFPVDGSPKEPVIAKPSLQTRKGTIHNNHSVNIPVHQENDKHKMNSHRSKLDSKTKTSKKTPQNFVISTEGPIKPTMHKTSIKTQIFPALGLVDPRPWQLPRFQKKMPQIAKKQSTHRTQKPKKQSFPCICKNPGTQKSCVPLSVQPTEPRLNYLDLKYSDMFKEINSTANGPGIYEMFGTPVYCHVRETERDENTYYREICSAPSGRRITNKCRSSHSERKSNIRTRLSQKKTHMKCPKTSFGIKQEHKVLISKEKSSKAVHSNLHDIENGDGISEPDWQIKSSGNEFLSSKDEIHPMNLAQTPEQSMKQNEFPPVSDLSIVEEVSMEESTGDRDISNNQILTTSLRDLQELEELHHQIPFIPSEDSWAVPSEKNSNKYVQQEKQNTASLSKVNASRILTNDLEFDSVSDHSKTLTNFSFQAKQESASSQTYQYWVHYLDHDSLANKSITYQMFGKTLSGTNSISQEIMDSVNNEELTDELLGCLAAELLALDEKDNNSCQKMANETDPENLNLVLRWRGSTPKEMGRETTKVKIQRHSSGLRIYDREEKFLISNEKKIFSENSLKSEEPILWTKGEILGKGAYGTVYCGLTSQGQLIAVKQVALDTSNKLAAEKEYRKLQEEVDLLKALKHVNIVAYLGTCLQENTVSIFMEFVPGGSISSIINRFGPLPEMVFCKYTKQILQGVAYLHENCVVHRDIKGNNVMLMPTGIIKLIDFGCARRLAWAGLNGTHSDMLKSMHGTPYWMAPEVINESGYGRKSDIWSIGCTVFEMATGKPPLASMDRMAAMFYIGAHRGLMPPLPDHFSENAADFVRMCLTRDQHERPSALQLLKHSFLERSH
Procedure, shortened: (§3)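 Single-concentration (1 μM) screen in an ATP-site-dependent competition binding assay (KINOMEscan, outsourced) covering 395 human kinases, mutants included. Non-covalent binding was read as the remaining signal relative to the control signal.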

[5] = molecular target: cAMP-dependent protein kinase catalytic subunit beta (Homo sapiens) (UniProt P22694); assay: Inhibition of human PKAC-beta assessed as remaining activity at 1 uM by ATP-competition binding assay relative to control; procedure, shortened: as §3
[6] = molecular target: Myosin light chain kinase (Homo sapiens) (UniProt Q32MK0); assay: Inhibition of human MLCK assessed as remaining activity at 1 uM by ATP-competition binding assay relative to control; procedure, shortened: as §1
[7] = molecular target: Uncharacterized serine/threonine-protein kinase SBK3 (Homo sapiens) (UniProt P0C264); assay: Inhibition of human SgK110 assessed as remaining activity at 1 uM by ATP-competition binding assay relative to control; procedure, shortened: as §3
[8] = tested on: Proto-oncogene tyrosine-protein kinase receptor Ret (Homo sapiens), P07949 [M918T]; assay: Inhibition of human RET M918T assessed as remaining activity at 1 uM by ATP-competition binding assay relative to control; procedure, shortened: as §3
[9] = tested on: Mast/stem cell growth factor receptor Kit (Homo sapiens), P10721 [L576P]; assay: Inhibition of human KIT L576P mutant assessed as remaining activity at 1 uM by ATP-competition binding assay relative to control; procedure, shortened: as §1
[10] = molecular target: Tyrosine-protein kinase JAK1 (Homo sapiens) (UniProt P23458); assay: Inhibition of human JAK1 JH2 domain assessed as remaining activity at 1 uM by ATP-competition binding assay relative to control; procedure, shortened: as §1
Tyrosine-protein kinase JAK1 (Homo sapiens), sequence (P23458 whole entry, the tested form may be a part): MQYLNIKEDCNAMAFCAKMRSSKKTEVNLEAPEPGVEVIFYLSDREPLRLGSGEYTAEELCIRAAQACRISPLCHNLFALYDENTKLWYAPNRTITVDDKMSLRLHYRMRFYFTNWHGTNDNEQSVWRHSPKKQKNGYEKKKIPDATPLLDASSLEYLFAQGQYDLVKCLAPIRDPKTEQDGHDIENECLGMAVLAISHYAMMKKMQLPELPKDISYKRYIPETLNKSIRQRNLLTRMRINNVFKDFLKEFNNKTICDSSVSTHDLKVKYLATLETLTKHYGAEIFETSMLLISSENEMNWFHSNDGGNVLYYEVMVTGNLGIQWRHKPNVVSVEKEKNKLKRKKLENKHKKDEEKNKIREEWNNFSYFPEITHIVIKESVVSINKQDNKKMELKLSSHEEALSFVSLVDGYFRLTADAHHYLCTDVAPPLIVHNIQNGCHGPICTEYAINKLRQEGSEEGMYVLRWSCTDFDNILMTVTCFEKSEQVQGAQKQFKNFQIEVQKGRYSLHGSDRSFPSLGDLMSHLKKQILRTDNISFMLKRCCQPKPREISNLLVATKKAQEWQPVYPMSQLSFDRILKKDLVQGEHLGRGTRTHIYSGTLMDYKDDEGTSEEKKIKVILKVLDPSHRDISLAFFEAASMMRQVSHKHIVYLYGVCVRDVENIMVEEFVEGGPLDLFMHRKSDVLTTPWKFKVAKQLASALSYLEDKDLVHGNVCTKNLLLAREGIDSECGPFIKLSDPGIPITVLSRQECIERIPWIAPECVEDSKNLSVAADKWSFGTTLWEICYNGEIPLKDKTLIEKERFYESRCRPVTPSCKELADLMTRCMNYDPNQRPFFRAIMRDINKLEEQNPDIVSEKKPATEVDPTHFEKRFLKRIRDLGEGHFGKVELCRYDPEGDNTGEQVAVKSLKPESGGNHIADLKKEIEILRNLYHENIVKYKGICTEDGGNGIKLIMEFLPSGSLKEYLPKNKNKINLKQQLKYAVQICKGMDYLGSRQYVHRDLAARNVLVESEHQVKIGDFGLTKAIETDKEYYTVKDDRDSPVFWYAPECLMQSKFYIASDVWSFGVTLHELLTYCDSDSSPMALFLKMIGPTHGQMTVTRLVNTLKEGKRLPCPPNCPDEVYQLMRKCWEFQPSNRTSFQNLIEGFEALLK

[11] = molecular target: Ephrin type-A receptor 1 (Homo sapiens) (UniProt P21709); assay: Inhibition of human EPHA1 assessed as remaining activity at 1 uM by ATP-competition binding assay relative to control; procedure, shortened: as §2
[12] = molecular target: cAMP-dependent protein kinase catalytic subunit alpha (Homo sapiens) (UniProt P17612); assay: Inhibition of human PKAC-alpha assessed as remaining activity at 1 uM by ATP-competition binding assay relative to control; procedure, shortened: as §3
[13] = molecular target: Serine/threonine-protein kinase PLK4 (Homo sapiens) (UniProt O00444); assay: Inhibition of human PLK4 assessed as remaining activity at 1 uM by ATP-competition binding assay relative to control; procedure, shortened: as §3
[14] = molecular target: Macrophage colony-stimulating factor 1 receptor (Homo sapiens) (UniProt P07333); assay: Inhibition of human CSF1R assessed as remaining activity at 1 uM by ATP-competition binding assay relative to control; procedure, shortened: as §2
Macrophage colony-stimulating factor 1 receptor (Homo sapiens), sequence (P07333 whole entry): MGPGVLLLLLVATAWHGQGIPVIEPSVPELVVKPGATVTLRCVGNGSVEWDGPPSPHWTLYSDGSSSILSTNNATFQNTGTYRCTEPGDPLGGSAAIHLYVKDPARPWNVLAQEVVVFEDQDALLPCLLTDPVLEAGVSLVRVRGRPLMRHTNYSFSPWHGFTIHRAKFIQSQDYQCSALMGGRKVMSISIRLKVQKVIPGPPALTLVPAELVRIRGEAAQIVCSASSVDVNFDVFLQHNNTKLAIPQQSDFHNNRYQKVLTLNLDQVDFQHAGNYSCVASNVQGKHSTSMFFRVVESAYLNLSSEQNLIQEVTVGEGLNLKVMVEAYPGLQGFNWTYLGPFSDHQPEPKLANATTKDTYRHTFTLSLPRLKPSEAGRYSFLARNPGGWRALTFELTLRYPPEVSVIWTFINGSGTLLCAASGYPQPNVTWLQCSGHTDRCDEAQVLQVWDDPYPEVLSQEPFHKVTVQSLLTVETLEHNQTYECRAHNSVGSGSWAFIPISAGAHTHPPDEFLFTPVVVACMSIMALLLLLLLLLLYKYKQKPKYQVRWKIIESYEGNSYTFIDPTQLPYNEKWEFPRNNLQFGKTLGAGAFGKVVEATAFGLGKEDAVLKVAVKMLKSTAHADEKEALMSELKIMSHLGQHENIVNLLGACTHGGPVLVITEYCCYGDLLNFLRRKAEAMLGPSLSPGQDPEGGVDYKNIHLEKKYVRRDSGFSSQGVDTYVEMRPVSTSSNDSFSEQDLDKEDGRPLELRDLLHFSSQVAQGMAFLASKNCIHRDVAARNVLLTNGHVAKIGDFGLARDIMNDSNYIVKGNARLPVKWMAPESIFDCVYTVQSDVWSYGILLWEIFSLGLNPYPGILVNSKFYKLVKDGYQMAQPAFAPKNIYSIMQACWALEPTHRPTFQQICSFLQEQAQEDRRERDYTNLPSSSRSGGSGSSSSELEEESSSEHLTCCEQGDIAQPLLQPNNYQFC

[15] = molecular target: Mast/stem cell growth factor receptor Kit (Homo sapiens) (UniProt P10721); assay: Inhibition of human KIT assessed as remaining activity at 1 uM by ATP-competition binding assay relative to control; procedure, shortened: as §1
[16] = molecular target: Dual specificity protein kinase TTK (Homo sapiens) (UniProt P33981); assay: Inhibition of human TTK assessed as remaining activity at 1 uM by ATP-competition binding assay relative to control; procedure, shortened: as §3
[17] = molecular target: SRSF protein kinase 2 (Homo sapiens) (UniProt P78362); assay: Inhibition of human SRPK2 assessed as remaining activity at 1 uM by ATP-competition binding assay relative to control; procedure, shortened: as §3
SRSF protein kinase 2 (Homo sapiens), sequence (P78362 whole entry, looked up): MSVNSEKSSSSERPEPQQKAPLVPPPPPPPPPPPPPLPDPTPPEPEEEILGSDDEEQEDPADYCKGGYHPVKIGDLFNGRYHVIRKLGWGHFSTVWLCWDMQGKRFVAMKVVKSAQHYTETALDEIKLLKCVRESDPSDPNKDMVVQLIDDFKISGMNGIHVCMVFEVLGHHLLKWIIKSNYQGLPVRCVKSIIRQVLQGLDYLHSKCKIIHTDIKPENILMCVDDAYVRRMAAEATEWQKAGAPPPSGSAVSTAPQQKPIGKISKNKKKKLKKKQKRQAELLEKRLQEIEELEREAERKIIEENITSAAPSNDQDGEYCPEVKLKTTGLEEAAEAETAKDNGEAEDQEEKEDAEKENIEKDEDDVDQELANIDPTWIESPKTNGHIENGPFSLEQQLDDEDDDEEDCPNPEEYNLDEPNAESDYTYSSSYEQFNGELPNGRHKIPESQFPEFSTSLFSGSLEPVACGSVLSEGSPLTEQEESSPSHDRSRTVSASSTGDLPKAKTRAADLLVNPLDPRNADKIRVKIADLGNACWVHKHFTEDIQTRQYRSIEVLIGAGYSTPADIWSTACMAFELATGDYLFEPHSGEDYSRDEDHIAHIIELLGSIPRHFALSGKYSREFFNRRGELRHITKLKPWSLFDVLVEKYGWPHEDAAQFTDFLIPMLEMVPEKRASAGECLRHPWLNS

[18] = molecular target: RAC-alpha serine/threonine-protein kinase (Homo sapiens) (UniProt P31749); assay: Inhibition of human AKT1 assessed as remaining activity at 1 uM by ATP-competition binding assay relative to control; procedure, shortened: as §2
[19] = molecular target: Maternal embryonic leucine zipper kinase (Homo sapiens) (UniProt Q14680); assay: Inhibition of human MELK assessed as remaining activity at 1 uM by ATP-competition binding assay relative to control; procedure, shortened: as §1
[20] = molecular target: Serine/threonine-protein kinase pim-2 (Homo sapiens) (UniProt Q9P1W9); assay: Inhibition of human PIM2 assessed as remaining activity at 1 uM by ATP-competition binding assay relative to control; procedure, shortened: as §3
Serine/threonine-protein kinase pim-2 (Homo sapiens), sequence (Q9P1W9 whole entry, looked up): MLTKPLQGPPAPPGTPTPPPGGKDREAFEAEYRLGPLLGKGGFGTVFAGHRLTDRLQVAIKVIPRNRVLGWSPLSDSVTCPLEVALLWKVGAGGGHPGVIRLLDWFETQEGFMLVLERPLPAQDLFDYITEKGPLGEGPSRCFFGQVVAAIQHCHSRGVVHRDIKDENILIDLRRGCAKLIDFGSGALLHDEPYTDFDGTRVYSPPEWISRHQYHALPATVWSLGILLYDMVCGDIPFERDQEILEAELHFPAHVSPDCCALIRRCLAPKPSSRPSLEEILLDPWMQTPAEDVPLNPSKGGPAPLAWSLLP

Structure (SMILES): CC#CC(=O)N1CCC[C@H]1c1nc(-c2ccc(C(=O)Nc3ccccn3)cc2)c2c(N)nccn12 [ACALABRUTINIB]
- Activity [1]: 86%
- Activity [2]: 61%
- Activity [3]: 87%
- Activity [4]: 90%
- Activity [5]: 88%
- Activity [6]: 99%
- Activity [7]: 90%
- Activity [8]: 71%
- Activity [9]: 63%
- Activity [10]: 71%
- Activity [11]: 76%
- Activity [12]: 77%
- Activity [13]: 80%
- Activity [14]: 84%
- Activity [15]: 84%
- Activity [16]: 91%
- Activity [17]: 85%
- Activity [18]: 93%
- Activity [19]: 76%
- Activity [20]: 79%
